Results from ChEMBL document CHEMBL1138251, “Synthesis and evaluation of antiparasitic activities of new 4-[5-(4-phenoxyphenyl)-2H-pyrazol-3-yl]morpholine derivatives” (J Med Chem, 2007).

What was measured:
Plasmodium falciparum = assay: Antiparasitic activity against chloroquine, pyrimethamine-resistant Plasmodium falciparum K1 erythrocyte stage
Leishmania donovani = assay: Antiparasitic activity against Leishmania donovani MHOM-ET-67/L82 in amastigotes stage; format: functional, organism-based
Outline: (§1)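 Microplate assay at pH 7.4. Organisms: L. donovani MHOM-ET-67/L82, T. b. rhodesiense STIB900, T. cruzi Tulahuen C4. Cytotoxicity used rat skeletal myoblast L-6 cells. Compounds were tested in duplicate at […], and actives were retested in duplicate down to 3.5 nM. IC50 was taken from sigmoidal inhibition curves. Reference standards: miltefosine (L. donovani), melarsoprol (T. b. rhodesiense), benznidazole (T. cruzi), podophyllotoxin (L-6).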

[1] = tested on: Trypanosoma brucei rhodesiense; assay: Antiparasitic activity against Trypanosoma brucei rhodesiense STIB900 in blood; format: functional, organism-based
Outline: as §1

Trypanosoma cruzi = assay: Antiparasitic activity against Trypanosoma cruzi Tulahuen C4 in amastigotes stage
L6 = assay: Cytotoxicity against rat L6 cells; format: cell-based
[2] = tested on: Trypanosoma brucei rhodesiense; assay: Antiparasitic activity against Trypanosoma brucei rhodesiense STIB900 in procyclic stage; format: functional, organism-based

Row | Structure (SMILES) | IC50 (Plasmodium falciparum) [µM] | IC50 (Leishmania donovani) [µM] | IC50 [1] [µM] | IC50 (Trypanosoma cruzi) [µM] | IC50 (L6) [µM] | IC50 [2] [µM]
1 | CCc1ccc(C(=O)CC(=O)C2CCOCC2)cc1 | > 19 | 9.8 | 20.9 | 54.9 | 202 | 3.4
2 | O=C(CC(=O)c1ccc(Oc2ccccc2)cc1)CN1CCOCC1 | > 15 | 5.2 | 18.9 | 20.6 | 112 | 1
3 | Nc1ccc(Oc2ccc(-c3cc(N4CCOCC4)[nH]n3)cc2)cc1 | > 14 | 20.3 | 17.7 | > 89 | > 267 | > 267
4 | Nc1ccc(-n2nc(-c3ccc(Oc4ccccc4)cc3)cc2N2CCOCC2)cc1 | 6.5 | 10.5 | 10.3 | 22 | 61.6 | 61.7
5 | c1ccc(Oc2ccc(-c3cc(N4CCNCC4)[nH]n3)cc2)cc1 | 6.6 | 25.8 | 1.1 | 9.5 | 18 | 4.7
6 | CCc1ccc(-c2cc(C3CCOCC3)[nH]n2)cc1 | > 19 | 15.1 | 28.6 | 114 | 165 | 7.8
7 | c1ccc(Oc2ccc(-c3cc(C4CCOCC4)[nH]n3)cc2)cc1 | > 15 | 6.4 | 3.2 | 59 | 89.6 | 43
8 | O=[N+]([O-])c1ccc(Oc2ccc(-c3cc(N4CCOCC4)[nH]n3)cc2)cc1 | > 13 | 22.3 | 4.4 | > 81 | > 245 | 93.4
9 | CSC(=CC(=O)c1ccc([N+](=O)[O-])cc1)SC | > 18 | 20.2 | 224 | 54.6 | 40.5 | > 334
10 | CSC(=CC(=O)c1ccc(Oc2ccccc2)cc1)SC | > 15 | 9.7 | 51.4 | 24.4 | 34.5 | 16.6
11 | c1ccc(Oc2ccc(-c3cc(N4CCOCC4)[nH]n3)cc2)cc1 | > 15 | 8 | 1 | 52 | 61.6 | 40.7
12 | c1ccc(Oc2ccc(-c3cc(N4CCOCC4)on3)cc2)cc1 | 10.5 | 12.7 | 5.9 | 46.5 | 172 | 75.2
13 | O=[N+]([O-])c1ccc(-n2nc(-c3ccc(Oc4ccccc4)cc3)cc2N2CCOCC2)cc1 | 3.7 | 4.8 | 28.8 | > 67 | > 203 | > 203
14 | CC(C)(C)OC(=O)N1CCN(c2cc(-c3ccc(Oc4ccccc4)cc3)n[nH]2)CC1 | 8.1 | 2.3 | 2.9 | 12.8 | 30 | 17.6
15 | c1ccc(Oc2ccc(-c3cc(CN4CCOCC4)[nH]n3)cc2)cc1 | > 14 | 15.6 | 4.1 | 45.3 | 150 | 54.9
16 | O=C(CC(=O)C1CCOCC1)c1ccc(Oc2ccccc2)cc1 | > 15 | 4.6 | 25.8 | 54.6 | 231 | 1.8
17 | CSC(=CC(=O)c1ccc(Oc2ccc([N+](=O)[O-])cc2)cc1)SC | > 13 | 5.7 | 45.9 | > 83 | 156 | > 249
18 | O=C(Cn1ccnc1[N+](=O)[O-])NCc1ccccc1 [BENZNIDAZOLE] |  |  |  | 2.13 |  | 
19 | Nc1nc(N)nc(Nc2ccc([As]3SCC(CO)S3)cc2)n1 (stereo unspecified) [MELARSOPROL] |  |  | 0.01 |  |  | 0.13
20 | CCCCCCCCCCCCCCCCOP(=O)([O-])OCC[N+](C)(C)C [MILTEFOSINE] |  | 0.26 |  |  |  | 
